Results: ChEMBL document CHEMBL5260861, “Examination of aminophenol-containing compounds designed as antiproliferative agents and potential atypical retinoids” (2023)
The source made the active and inactive calls. The calls are words filed in the database; no cut-off is given here.

Assays:
MCF7 [1] = assay: Antiproliferative activity against human MCF7 cells assessed as inhibition of cell growth at 1 to 10 uM incubated for 72 hrs by MTT assay; type: functional, cell-based; conditions: dose 1-10 µM
Procedure, shortened: (§1)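 Cells seeded at 1–4 × 10^4 cells/mL in RPMI 1640 with 10% FBS and 1 mM HEPES, 37 °C, 5% CO2. After 24 h, compounds added at various concentrations for 72 h; controls received 0.1% DMSO. Viable cells measured by MTT. Percent net growth calculated relative to control, correcting for initial absorbance. Mean ± SD (n = 3).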

PC-3 [2] = assay: Antiproliferative activity against human PC-3 cells assessed as inhibition of cell growth at 10 uM incubated for 72 hrs by MTT assay; type: functional; procedure, shortened: as §1
MCF7 [3] = assay: Antiproliferative activity against human MCF7 cells assessed as inhibition of cell growth at 4 to 10 uM incubated for 72 hrs by MTT assay; type: functional, cell-based; conditions: dose 4-10 µM; procedure, shortened: as §1
PC-3 [4] = assay: Antiproliferative activity against human PC-3 cells assessed as inhibition of cell growth at 4 to 10 uM incubated for 72 hrs by MTT assay; type: functional, cell-based; conditions: dose 4-10 µM; procedure, shortened: as §1
MCF7 [5] = assay: Antiproliferative activity against human MCF7 cells assessed as inhibition of cell growth incubated for 72 hrs by MTT assay; type: functional, cell-based; conditions: dose 1-10 µM; procedure, shortened: as §1
MCF7 [6] = assay: Antiproliferative activity against human MCF7 cells assessed as inhibition of cell growth at 4 uM incubated for 72 hrs by MTT assay; type: functional; procedure, shortened: as §1
MCF7 [7] = assay: Antiproliferative activity against human MCF7 cells assessed as inhibition of cell growth at 10 uM incubated for 72 hrs by MTT assay; type: functional; procedure, shortened: as §1
PC-3 [8] = assay: Antiproliferative activity against human PC-3 cells assessed as inhibition of cell growth incubated for 72 hrs by MTT assay; type: functional, cell-based; conditions: dose 1-10 µM; procedure, shortened: as §1
PC-3 [9] = assay: Antiproliferative activity against human PC-3 cells assessed as inhibition of cell growth at 1 uM incubated for 72 hrs by MTT assay; type: functional; procedure, shortened: as §1
PC-3 [10] = assay: Antiproliferative activity against human PC-3 cells assessed as inhibition of cell growth at 1 to 10 uM incubated for 72 hrs by MTT assay; type: functional, cell-based; conditions: dose 1-10 µM; procedure, shortened: as §1
PC-3 [11] = assay: Antiproliferative activity against human PC-3 cells assessed as inhibition of cell growth at 4 uM incubated for 72 hrs by MTT assay; type: functional; procedure, shortened: as §1
MCF7 [12] = assay: Inhibition of Akt phosphorylation in human MCF7 cells assessed as decrease in phosphorylated Akt level at 10 uM incubated for 72 hrs by immunoblotting analysis; type: cell-based
Procedure, shortened: (§2)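 Cells seeded at 2 × 10^4 cells/mL and grown 24 h, then given 10 μM compound or DMSO for 72 h. Whole-cell lysates prepared in NP40 buffer (25 mM Tris-HCl pH 8, 150 mM NaCl, 0.5% NP40, NaF, Na3VO4, protease inhibitors), quantified by BCA. Lysates run on SDS-PAGE and blotted. Probed for Bcl-2, Bcl-xL, ERK/p-ERK, Akt/p-Akt and β-actin. Control set to 1.0; mean ± SD (n = 3).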

[13] = molecular target: T1, Retinoic acid receptor alpha (Homo sapiens) (UniProt P10276); assay: Agonist activity at human RAR-alpha assessed as receptor transactivation at 500 to 20000 nM incubated for 24 hrs by luciferase reporter gene assay; conditions: dose 500-20000 nM
T1 sequence (whole entry): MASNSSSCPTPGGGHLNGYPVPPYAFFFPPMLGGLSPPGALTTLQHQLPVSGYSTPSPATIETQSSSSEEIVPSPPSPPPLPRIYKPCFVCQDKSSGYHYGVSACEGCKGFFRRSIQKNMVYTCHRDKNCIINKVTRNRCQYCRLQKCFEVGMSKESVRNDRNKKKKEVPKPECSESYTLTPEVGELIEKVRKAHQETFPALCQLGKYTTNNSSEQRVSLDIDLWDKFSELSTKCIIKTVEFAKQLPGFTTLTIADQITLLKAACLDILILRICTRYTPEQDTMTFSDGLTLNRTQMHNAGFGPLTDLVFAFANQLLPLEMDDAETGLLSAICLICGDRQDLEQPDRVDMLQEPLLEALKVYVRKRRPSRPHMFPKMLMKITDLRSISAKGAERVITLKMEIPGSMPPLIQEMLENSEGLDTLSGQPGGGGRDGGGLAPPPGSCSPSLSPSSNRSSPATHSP
Procedure, shortened: (§3)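 INDIGO RARα or RXRα reporter cells seeded, then medium containing compound added (0.5, 1, 4, 10, 20 μM); 24 h at 37 °C. Medium removed, luciferase detection reagent added, light emission read. 9-cis-retinoic acid (0.5–500 nM) served as positive control. Three replicate wells per vehicle control; mean ± SD (n = 3).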

[14] = molecular target: T2, Retinoic acid receptor RXR-alpha (Homo sapiens) (UniProt P19793); assay: Agonist activity at human RXR-alpha assessed as receptor transactivation at 500 to 20000 nM incubated for 24 hrs by luciferase reporter gene assay; conditions: dose 500-20000 nM; procedure, shortened: as §3
T2 sequence (whole entry): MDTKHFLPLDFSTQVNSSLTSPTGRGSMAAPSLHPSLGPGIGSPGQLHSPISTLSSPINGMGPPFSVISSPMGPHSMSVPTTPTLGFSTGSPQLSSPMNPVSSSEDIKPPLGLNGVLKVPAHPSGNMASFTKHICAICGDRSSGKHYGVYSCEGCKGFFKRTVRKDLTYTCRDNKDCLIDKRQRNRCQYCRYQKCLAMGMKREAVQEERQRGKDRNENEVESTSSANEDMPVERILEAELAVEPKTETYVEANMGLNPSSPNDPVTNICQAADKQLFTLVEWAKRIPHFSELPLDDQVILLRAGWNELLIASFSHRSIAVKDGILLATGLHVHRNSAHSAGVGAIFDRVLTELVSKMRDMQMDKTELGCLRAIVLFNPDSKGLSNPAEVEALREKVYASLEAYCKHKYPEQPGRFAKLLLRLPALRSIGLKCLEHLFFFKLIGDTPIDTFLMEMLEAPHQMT

MCF7 [15] = assay: Induction of cell cycle arrest in human MCF7 cells at 10 uM incubated for 24 hrs by propidium iodide staining based flow cytometry; type: functional
Procedure, shortened: (§4)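 Cells seeded at 2 × 10^4 cells/mL and grown 24 h, then given 10 μM compound or DMSO for 24 h. Harvested cells fixed in 70% ethanol at 4 °C overnight, washed twice with PBS, and treated with 100 μg/mL RNase A (37 °C, 30 min). Stained with 10 μg/mL propidium iodide; cell cycle analysed by flow cytometry.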

PC-3 [16] = assay: Induction of cell cycle arrest in human PC-3 cells at 10 uM incubated for 24 hrs by propidium iodide staining based flow cytometry; type: functional; procedure, shortened: as §4
MCF7 [17] = assay: Induction of apoptosis in human MCF7 cells assessed as accumulation of cells at subG1 phase at 10 uM incubated for 24 hrs by propidium iodide staining based flow cytometry; type: functional, cell-based; procedure, shortened: as §4
PC-3 [18] = assay: Induction of apoptosis in human PC-3 cells assessed as accumulation of cells at subG1 phase at 10 uM incubated for 24 hrs by propidium iodide staining based flow cytometry; type: functional, cell-based; procedure, shortened: as §4
MCF7 [19] = assay: Effect on Bcl-2 protein expression in human MCF7 cells at 10 uM incubated for 72 hrs by immunoblotting analysis; type: functional, cell-based; procedure, shortened: as §2
PC-3 [20] = assay: Effect in Bcl-2 protein expression in human PC-3 cells at 10 uM incubated for 72 hrs by immunoblotting analysis; type: functional, cell-based; procedure, shortened: as §2
MCF7 [21] = assay: Effect in Bcl-xL protein expression in human MCF7 cells at 10 uM incubated for 72 hrs by immunoblotting analysis; type: functional, cell-based; procedure, shortened: as §2
PC-3 [22] = assay: Effect in Bcl-xL protein expression in human PC-3 cells at 10 uM incubated for 72 hrs by immunoblotting analysis; type: functional, cell-based; procedure, shortened: as §2
MCF7 [23] = assay: Inhibition of ERK phosphorylation in human MCF7 cells at 10 uM incubated for 72 hrs by immunoblotting analysis; type: cell-based; procedure, shortened: as §2
PC-3 [24] = assay: Inhibition of ERK phosphorylation in human PC-3 cells at 10 uM incubated for 72 hrs by immunoblotting analysis; type: cell-based; procedure, shortened: as §2
MCF7 [25] = assay: Induction of autophagy in human MCF7 cells assessed as increase in LC3-II protein expression at 10 uM incubated for 72 hrs by immunoblotting analysis relative to control; type: functional
Procedure, shortened: (§5)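 Cells seeded at 2 × 10^4 cells/mL and grown 24 h at 37 °C in 5% CO2 in RPMI 1640 with 10% FBS and 1 mM HEPES. They were then treated 72 h with compound at 10 μM or with DMSO control. Whole-cell lysates were made in NP40 buffer, protein measured by BCA, and samples run on SDS-PAGE. LC3 was probed with β-actin as loading control. Control was set to 1.0; mean ± SD, n = 3.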

PC-3 [26] = assay: Induction of autophagy in human PC-3 cells assessed as increase in LC3-II protein expression at 10 uM incubated for 72 hrs by immunoblotting analysis relative to control; type: functional; procedure, shortened: as §5
PC-3 [27] = assay: Inhibition of Akt phosphorylation in human PC-3 cells assessed as decrease in phosphorylated Akt level at 10 uM incubated for 72 hrs by immunoblotting analysis; type: cell-based; procedure, shortened: as §2

With `COC(=O)CCCCCCCCCCCNc1ccc(O)cc1` the Activity (MCF7 [1]) was “inactive” and the inhibition at 10 µM (PC-3 [2]) was 10%.
For `CCCCCCCC(=O)Nc1ccc(O)cc1`, the Activity (MCF7 [3]) was “inactive”, the Activity (PC-3 [4]) was “Active” and the inhibition at 10 µM (PC-3 [2]) was 45%.
With `CCCCCCCCCCCCNc1ccc(O)cc1` the Activity (MCF7 [5]) was “Dose-Dependent Effect”, the inhibition at 4 µM (MCF7 [6]) was 61% and the inhibition at 10 µM (MCF7 [7]) was 73%. The Activity (PC-3 [8]) was “Dose-Dependent Effect” and the inhibition at 1 µM (PC-3 [9]) was 91%.
In the case of `COC(=O)CCCCCCC(=O)Nc1ccc(O)cc1`, the Activity (MCF7 [1]) is reported as “inactive”.
`CCCCCCCCCC(=O)Nc1ccc(O)cc1` was tested, and the Activity (MCF7 [3]) was “inactive”, the Activity (PC-3 [4]) was “Active” and the inhibition at 10 µM (PC-3 [2]) was 43%.
`O=C(O)CCCCCCCCCNc1ccc(O)cc1` was tested, and the Activity (MCF7 [1]) was “inactive” and the Activity (PC-3 [10]) was “inactive”.
For `O=C(O)CCCCCCCNc1ccc(O)cc1`, the Activity (MCF7 [1]) was “inactive” and the Activity (PC-3 [10]) was “inactive”.
`CCCCCCCCCCNc1ccc(O)cc1` was tested, and the Activity (MCF7 [5]) was “Dose-Dependent Effect”, the inhibition at 4 µM (MCF7 [6]) was 31% and the inhibition at 10 µM (MCF7 [7]) was 51%. The Activity (PC-3 [8]) was “Dose-Dependent Effect” and the inhibition at 1 µM (PC-3 [9]) was 65%.
`O=C(O)CCCCCCC(=O)Nc1ccc(O)cc1` was tested, and the inhibition at 4 µM (MCF7 [6]) was 30%, the Activity (MCF7 [3]) was “Active” and the Activity (PC-3 [4]) was “inactive”.
`O=C(O)CCCCCCCCC(=O)Nc1ccc(O)cc1` was tested, and the inhibition at 4 µM (MCF7 [6]) was 28%, the Activity (MCF7 [3]) was “Active” and the Activity (PC-3 [4]) was “inactive”.
With `CCCCCCCCNc1ccc(O)cc1` the Activity (MCF7 [5]) was “Dose-Dependent Effect”, the inhibition at 4 µM (MCF7 [6]) was 14% and the inhibition at 10 µM (MCF7 [7]) was 45%. For the same compound, the Activity (PC-3 [8]) was “Dose-Dependent Effect” and the inhibition at 1 µM (PC-3 [9]) was 33%.
In the case of `CCCCCCCCCCCC(=O)Nc1ccc(O)cc1`, the Activity (MCF7 [3]) is reported as “inactive”, the Activity (PC-3 [4]) is reported as “Active” and the inhibition at 10 µM (PC-3 [2]) is reported as 24%.
With `COC(=O)CCCCCCCCCNc1ccc(O)cc1` the Activity (MCF7 [1]) was “inactive”.
`COC(=O)CCCCCCCCCCC(=O)Nc1ccc(O)cc1` was tested, and the Activity (MCF7 [1]) was “inactive” and the inhibition at 10 µM (PC-3 [2]) was 10%.
For `CC1=C(/C=C/C(C)=C/C=C/C(C)=C/C(=O)O)C(C)(C)CCC1` [TRETINOIN], the inhibition at 4 µM (MCF7 [6]) was 37% and the inhibition at 4 µM (PC-3 [11]) was 18%.
In the case of `O=C(O)CCCCCCCCCCCNc1ccc(O)cc1`, the Activity (MCF7 [1]) is reported as “inactive” and the Activity (PC-3 [10]) is reported as “inactive”.
With `O=C(O)CCCCCCCCCCC(=O)Nc1ccc(O)cc1` the inhibition (MCF7 [12]) was “Active”, the inhibition at 4 µM (MCF7 [6]) was 40% and the inhibition at 4 µM (PC-3 [11]) was 54%. The Activity (MCF7 [3]) was “Active”, the inhibition at 10 µM (PC-3 [2]) was 70% and the Activity [13] was “inactive”. For the same compound, the Activity [14] was “inactive”, the Activity (MCF7 [15]) was “inactive” and the Activity (PC-3 [16]) was “inactive”. For the same compound, the Activity (MCF7 [17]) was “inactive”, the Activity (PC-3 [18]) was “inactive” and the Activity (MCF7 [19]) was “inactive”. For the same compound, the Activity (PC-3 [20]) was “inactive”, the Activity (MCF7 [21]) was “inactive” and the Activity (PC-3 [22]) was “inactive”. For the same compound, the inhibition (MCF7 [23]) was “inactive”, the inhibition (PC-3 [24]) was “inactive” and the “fold change (FC)” value (MCF7 [25]) was 1.6. The “fold change (FC)” value (PC-3 [26]) was 1.5 and the inhibition (PC-3 [27]) was 35%.
In the case of `COC(=O)CCCCCCCNc1ccc(O)cc1`, the Activity (MCF7 [1]) is reported as “inactive”.
For `COC(=O)CCCCCCCCC(=O)Nc1ccc(O)cc1`, the Activity (MCF7 [1]) was “inactive”.
